{"source": "paper PMC5990500", "about": "(Neurology and Therapy, 2017)", "key": {"[1]": {"system": "patients with mild-to-moderate probable Alzheimer's disease", "conditions": "cited from earlier work"}, "[2]": {"system": "rat hippocampal slices", "conditions": "application to rat hippocampal slices; cited from earlier work"}, "[3]": {"system": "patients with mild-to-moderate schizophrenia", "test": "Safety and tolerability", "format": "in vivo, human", "in_short": "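Patients were randomized 1:1:1:1 to oral test compound (25, 50 or 100 mg) or placebo once daily for 14 days, double-blind. Assessments were AEs, vital signs, 12-lead ECG, clinical laboratory tests, physical examination, CGI-I, PANSS, C-SSRS, Snellen visual acuity and Ishihara colour vision. End-of-treatment visit came 7–14 days after the last dose. All dosed patients were included, and results were summarized descriptively.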"}, "[4]": {"system": "cGMP", "conditions": "healthy male volunteers, single oral dose; cited from earlier work"}, "[5]": {"system": "healthy male volunteers", "conditions": "cited from earlier work"}, "[6]": {"format": "in vivo, human", "in_short": "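Randomized, double-blind, placebo-controlled study in DSM-IV schizophrenia patients (18–55 y, clinically stable, on one antipsychotic). Plasma AUC0−∞, Cmax and tmax taken on day 1, and AUCtau,ss, Cmax,ss and tmax,ss at steady state (day 14). Dose proportionality was fitted by log-log linear regression.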"}, "[7]": {"system": "cGMP", "conditions": "cited from earlier work"}, "[8]": {"system": "memory performance", "conditions": "cited from earlier work"}, "[9]": {"conditions": "healthy male volunteers, single oral dose; cited from earlier work"}, "[10]": {"conditions": "phase II placebo-controlled study"}, "[11]": {"conditions": "steady state vs single dose, 25 to 100 mg"}}, "note": "Like-named read-outs stand apart in the source and are kept apart here.", "data": [{"compound": "C[C@@H]1CN(Cc2ncccn2)C[C@H]1c1nc2c(cnn2C2CCOCC2)c(=O)[nH]1", "note": "[PF-04447943]", "values": [{"measurement": "efficacy vs placebo in cognition, behavior, clinician-rated global change", "setting": "[1]; 12-week treatment", "result": "not more effective than placebo"}, {"measurement": "estimated median exposure relative to the IC50", "setting": "[1]; [10]", "result": "remained above the IC50 for the entire dosing duration"}, {"measurement": "maximal concentrations relative to the IC50", "setting": "[1]; [10]", "result": "approximately five times the IC50"}]}, {"compound": "O=c1[nH]c(Cc2ccccn2)nc2c1cnn2C1CCOCC1", "note": "[BI 409306]", "values": [{"measurement": "effect on long-term potentiation (LTP)", "setting": "[2]", "result": "significant enhancement of long-term potentiation"}, {"measurement": "mean change from baseline in total PANSS score", "setting": "[3]; 25 mg qd, day 7", "result": "−0.1"}, {"measurement": "mean change from baseline in total PANSS score", "setting": "[3]; 25 mg qd, day 13", "result": 2.3}, {"measurement": "mild suicidal ideation after treatment initiation (C-SSRS score = 1), patients", "setting": "[3]; 50 mg qd", "result": "one patient"}, {"measurement": "mean change from baseline in total PANSS score", "setting": "[3]; 50 mg qd, day 7", "result": "−0.2"}, {"measurement": "mean change from baseline in total PANSS score", "setting": "[3]; 50 mg qd, day 13", "result": 0.0}, {"measurement": "mean change from baseline in total PANSS score", "setting": "[3]; 100 mg qd, day 7", "result": "−1.4"}, {"measurement": "mean change from baseline in total PANSS score", "setting": "[3]; 100 mg qd, day 13", "result": "−3.6"}, {"measurement": "effect on mean pupil diameter relative to placebo", "setting": "[3]; 25, 50, 100 mg qd", "result": "negligible effect"}, {"measurement": "CGI-I, overall disease status", "setting": "[3]; 25, 50, 100 mg qd 14 days", "result": "no change or minimal improvement"}, {"measurement": "changes in laboratory parameters, vital signs, or ECGs", "setting": "[3]; 25, 50, 100 mg qd 14 days", "result": "No clinically relevant or dose-related changes"}, {"measurement": "deaths, serious AEs, discontinuation due to AEs", "setting": "[3]; 25, 50, 100 mg qd 14 days", "result": "no deaths, serious AEs or discontinuation due to AEs"}, {"measurement": "intensity of AEs", "setting": "[3]; 25, 50, 100 mg qd 14 days", "result": "mild"}, {"measurement": "tolerability", "setting": "[3]; 25, 50, 100 mg qd 14 days", "result": "well tolerated"}, {"measurement": "color discrimination (Ishihara plates)", "setting": "[3]; all treatment groups", "result": "normal at maximum time points in all the patients"}, {"measurement": "cGMP in the CSF", "setting": "[4]", "result": "dose- and concentration-dependent increase"}, {"measurement": "frequency of eye disorders", "setting": "[5]; healthy male Chinese and Japanese subjects receiving BI 409306", "result": 29.8, "unit": "%"}, {"measurement": "time to resolution of visual AEs / eye disorders", "setting": "[5]; healthy male volunteers", "result": "1 to 2", "unit": "h"}, {"measurement": "dose proportionality of exposure", "setting": "[6]; 25- to 100-mg dose range", "result": "dose-proportional from 50 to 100 mg"}, {"measurement": "gCV% of exposure (inter-individual variability)", "setting": "[6]; CYP2C19 µM predicted phenotype", "result": 154, "unit": "%"}, {"measurement": "gCV% of exposure (inter-individual variability)", "setting": "[6]; CYP2C19 EM predicted phenotype", "result": 152, "unit": "%"}, {"measurement": "gCV% of exposure (inter-individual variability)", "setting": "[6]; CYP2C19 IM predicted phenotype", "result": 48.4, "unit": "%"}, {"measurement": "exposure by CYP2C19 predicted phenotype", "setting": "[6]; IM, EM, UM patients", "result": "highest in patients with the CYP2C19 IM predicted phenotype, followed by EM and UM patients"}, {"measurement": "half-life", "setting": "[6]; human, plasma, oral", "result": "1.1 to 1.85", "unit": "h"}, {"measurement": "gCV of AUC0−∞ (inter-individual variability), range over dose groups", "setting": "[6]; single dose", "result": "98.4% to 108%"}, {"measurement": "gCV of C max (inter-individual variability), range over dose groups", "setting": "[6]; single dose", "result": "73.3% to 106%"}, {"measurement": "time to reach C max", "setting": "[6]; single dose, across 25, 50, 100 mg", "result": "30 to 45", "unit": "min"}, {"measurement": "gCV of AUCtau,ss (inter-individual variability), range over dose groups", "setting": "[6]; steady state", "result": "86.8% to 112%"}, {"measurement": "gCV of C max,ss (inter-individual variability), range over dose groups", "setting": "[6]; steady state", "result": "74.4% to 90.9%"}, {"measurement": "accumulation ratio AUC, range over dose groups", "setting": "[6]; [11]", "result": "0.758–1.13"}, {"measurement": "accumulation ratio C max, range over dose groups", "setting": "[6]; [11]", "result": "0.768–1.40"}, {"measurement": "cGMP in rat cerebrospinal fluid (CSF) and prefrontal cortex", "setting": "[7]", "result": "dose-dependent increase"}, {"measurement": "memory performance", "setting": "[8]", "result": "improved memory performance"}, {"measurement": "maximum concentration in CSF as % of the maximum plasma concentration", "setting": "[9]", "result": 28.31, "unit": "%"}]}]}
